Converted amounts (≈) assume the structure as drawn. The source made the active and inactive calls. The rule behind the calls is not given here. Residues, ends and D or L forms follow the SMILES beside them. *: point of attachment. Boc = CC(C)(C)OC(=O)*; NHBn = c1ccc(CN*)cc1
What was measured:
SK-MEL = assay: Cytotoxicity against human SK-MEL cells assessed as cell viability after 48 hrs by neutral red uptake assay; assay type: cell-based
Outline: (§1)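 Neutral red uptake assay on human cancer lines (SK-MEL, KB, BT-549, SK-OV-3) and noncancerous mammalian cells (VERO, LLC-PK1). Highest tested concentration was 10 µg/mL.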

Nakaseomyces glabratus = assay: Antifungal activity against Candida glabrata assessed as growth inhibition; assay type: functional, organism-based
Pichia kudriavzevii = assay: Antifungal activity against Candida krusei assessed as growth inhibition; assay type: functional, organism-based
LLC-PK1 = assay: Cytotoxicity against pig LLC-PK1 cells assessed as cell viability after 48 hrs by neutral red uptake assay; assay type: cell-based, Sus scrofa; settings: llc-pk1, 48 h; outline: as §1
BT-549 = assay: Cytotoxicity against human BT549 cells assessed as cell viability after 48 hrs by neutral red uptake assay; assay type: cell-based; settings: bt-549, 48 h; outline: as §1
KB = assay: Cytotoxicity against human KB cells assessed as cell viability after 48 hrs by neutral red uptake assay; assay type: cell-based; outline: as §1
Vero = assay: Cytotoxicity against african green monkey Vero cells assessed as cell viability after 48 hrs by neutral red uptake assay; assay type: cell-based; settings: chlorocebus sabaeus; outline: as §1
Cryptococcus neoformans = assay: Antifungal activity against Cryptococcus neoformans ATCC 90113 assessed as growth inhibition after 70-74 hrs by CLSI method; assay type: functional, organism-based
Aspergillus fumigatus = assay: Antifungal activity against Aspergillus fumigatus assessed as growth inhibition; assay type: functional, organism-based
Escherichia coli = assay: Antibacterial activity against Escherichia coli ATCC 35218 assessed as growth inhibition after 16-20 hrs by CLSI method; assay type: functional, organism-based
SK-OV-3 = assay: Cytotoxicity against human SKOV3 cells assessed as cell viability after 48 hrs by neutral red uptake assay; assay type: cell-based; settings: sk-ov-3, 48 h; outline: as §1
Candida albicans = assay: Antifungal activity against Candida albicans assessed as growth inhibition; assay type: functional, organism-based
[1] = Cryptococcus neoformans, ATCC 90113, read-out: IC50

MIC (Cryptococcus neoformans)	MIC (Cryptococcus neoformans; Cryptococcus neoformans, ATCC 90113)	SMILES	Activity (SK-MEL)	growth inhibition (GI) (Nakaseomyces glabratus)	growth inhibition (GI) (Pichia kudriavzevii)	Activity (LLC-PK1)	Activity (BT-549)	Activity (KB)	Activity (Vero)	MFC (Cryptococcus neoformans)	IC50 (Cryptococcus neoformans; [1])	growth inhibition (GI) (Aspergillus fumigatus)	growth inhibition (GI) (Escherichia coli)	Activity (SK-OV-3)	growth inhibition (GI) (Candida albicans)	IC50 (Cryptococcus neoformans)
inactive	–	COC(=O)[C@H](Cc1c[nH]c(-c2ccc(C(C)(C)C)cc2)n1)NC(=O)[C@@H](N)Cc1c[nH]c2ccccc12	> 10 µg/mL	inactive	inactive	> 10 µg/mL	> 10 µg/mL	> 10 µg/mL	> 10 µg/mL	inactive	18.8 µg/mL (≈ 38.6 µM)	inactive	inactive	> 10 µg/mL	inactive	–
inactive	–	COC(=O)[C@H](Cc1c[nH]c(-c2ccc(C)cc2)n1)NC(=O)[C@H](Cc1c[nH]c2ccccc12)NC(=O)OC(C)(C)C	> 10 µg/mL	inactive	inactive	> 10 µg/mL	> 10 µg/mL	> 10 µg/mL	> 10 µg/mL	inactive	–	inactive	inactive	> 10 µg/mL	inactive	Not Active
inactive	–	CC(C)(C)OC(=O)N[C@@H](Cc1c[nH]c2ccccc12)C(=O)N[C@@H](Cc1c[nH]c(-c2ccc(-c3ccccc3)cc2)n1)C(=O)NCc1ccccc1	> 10 µg/mL	inactive	inactive	> 10 µg/mL	> 10 µg/mL	> 10 µg/mL	> 10 µg/mL	inactive	–	inactive	inactive	> 10 µg/mL	inactive	Not Active
inactive	–	COC(=O)[C@H](CCCNC(=N)N)NC(=O)[C@@H](N)Cc1c[nH]c(-c2ccc(OC)cc2)n1	> 10 µg/mL	inactive	inactive	> 10 µg/mL	> 10 µg/mL	> 10 µg/mL	> 10 µg/mL	inactive	–	inactive	inactive	> 10 µg/mL	inactive	Not Active
inactive	–	CC(C)(C)OC(=O)N[C@@H](Cc1c[nH]cn1)C(=O)N[C@@H](CCCNC(=N)N)C(=O)NCc1ccccc1 (Boc-His-Arg-NHBn)	> 10 µg/mL	inactive	inactive	> 10 µg/mL	> 10 µg/mL	> 10 µg/mL	> 10 µg/mL	inactive	–	inactive	inactive	> 10 µg/mL	inactive	Not Active
inactive	–	Cc1ccc(-c2nc(C[C@H](NC(=O)[C@H](Cc3c[nH]c4ccccc34)NC(=O)OC(C)(C)C)C(=O)NCc3ccccc3)c[nH]2)cc1	> 10 µg/mL	inactive	inactive	> 10 µg/mL	> 10 µg/mL	> 10 µg/mL	> 10 µg/mL	inactive	–	inactive	inactive	> 10 µg/mL	inactive	Not Active
inactive	–	COC(=O)[C@H](CCCNC(=N)N)NC(=O)[C@@H](N)Cc1c[nH]c(-c2ccc(C)cc2)n1	> 10 µg/mL	inactive	inactive	> 10 µg/mL	> 10 µg/mL	> 10 µg/mL	> 10 µg/mL	inactive	–	inactive	inactive	> 10 µg/mL	inactive	Not Active
inactive	–	N=C(N)NCCC[C@H](NC(=O)[C@@H](N)Cc1c[nH]cn1)C(=O)NCc1ccccc1 (H-His-Arg-NHBn)	> 10 µg/mL	inactive	inactive	> 10 µg/mL	> 10 µg/mL	> 10 µg/mL	> 10 µg/mL	inactive	–	inactive	inactive	> 10 µg/mL	inactive	Not Active
–	10 µg/mL (≈ 18.6 µM)	COc1ccc(-c2nc(C[C@H](NC(=O)[C@@H](N)Cc3c[nH]c4ccccc34)C(=O)NCc3ccccc3)c[nH]2)cc1	> 10 µg/mL	inactive	inactive	> 10 µg/mL	> 10 µg/mL	> 10 µg/mL	> 10 µg/mL	inactive	10.8 µg/mL (≈ 20.2 µM)	inactive	inactive	> 10 µg/mL	inactive	–
inactive	–	COC(=O)[C@H](CCCNC(=N)N)NC(=O)[C@H](Cc1c[nH]cn1)NC(=O)OC(C)(C)C (Boc-His-Arg-OMe)	> 10 µg/mL	inactive	inactive	> 10 µg/mL	> 10 µg/mL	> 10 µg/mL	> 10 µg/mL	inactive	–	inactive	inactive	> 10 µg/mL	inactive	Not Active
inactive	–	CC(C)(C)OC(=O)N[C@@H](Cc1c[nH]c2ccccc12)C(=O)N[C@@H](Cc1c[nH]c(-c2ccccc2)n1)C(=O)NCc1ccccc1	> 10 µg/mL	inactive	inactive	> 10 µg/mL	> 10 µg/mL	> 10 µg/mL	> 10 µg/mL	inactive	–	inactive	inactive	> 10 µg/mL	inactive	Not Active
inactive	–	COC(=O)[C@H](Cc1c[nH]c(-c2ccccc2)n1)NC(=O)[C@H](Cc1c[nH]c2ccccc12)NC(=O)OC(C)(C)C	> 10 µg/mL	inactive	inactive	> 10 µg/mL	> 10 µg/mL	> 10 µg/mL	> 10 µg/mL	inactive	–	inactive	inactive	> 10 µg/mL	inactive	Not Active
inactive	–	N[C@@H](Cc1c[nH]c2ccccc12)C(=O)N[C@@H](Cc1c[nH]cn1)C(=O)NCc1ccccc1 (H-Trp-His-NHBn)	> 10 µg/mL	inactive	inactive	> 10 µg/mL	> 10 µg/mL	> 10 µg/mL	> 10 µg/mL	inactive	–	inactive	inactive	> 10 µg/mL	inactive	Not Active
inactive	–	COC(=O)[C@H](Cc1c[nH]c(-c2ccc(OC)cc2)n1)NC(=O)[C@@H](N)Cc1c[nH]c2ccccc12	> 10 µg/mL	inactive	inactive	> 10 µg/mL	> 10 µg/mL	> 10 µg/mL	> 10 µg/mL	inactive	–	inactive	inactive	> 10 µg/mL	inactive	Not Active
inactive	–	COc1ccc(-c2nc(C[C@H](N)C(=O)N[C@@H](CCCNC(=N)N)C(=O)NCc3ccccc3)c[nH]2)cc1	> 10 µg/mL	inactive	inactive	> 10 µg/mL	> 10 µg/mL	> 10 µg/mL	> 10 µg/mL	inactive	–	inactive	inactive	> 10 µg/mL	inactive	Not Active

From ChEMBL document CHEMBL3132745, “Synthesis and Antimicrobial Activities of His(2-aryl)-Arg and Trp-His(2-aryl) Classes of Dipeptidomimetics” (Medchemcomm, 2014)
